Experimental data taken from ChEMBL document CHEMBL1177638, “Synthesis of pyrrolo[3,2-h]quinolinones with good photochemotherapeutic activity and no DNA damage” (Bioorg Med Chem, 2010).
Calls of active or inactive are those of the source. No cut-off for these calls is given here.

How the values were obtained:
LoVo [1] = experiment: Phototoxicity against human LoVo cells irradiated with 2.5 J/cm'2 after 72 hrs by MTT assay; format: functional, cell-based; details: light or radiation study
Method in brief: (§1)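 Cells were seeded at 8 × 10³ and preincubated 18 h at 37 °C, 5% CO₂. Jurkat and K-562 grew in RPMI-1640, MCF-7 and NCTC-2544 in DMEM, and LoVo in Ham's F12, all with 10% FBS plus penicillin and streptomycin. Compounds in DMSO were diluted in HBSS, pH 7.2 (range 20–0.31; DMSO ≤1%) and applied 30 min at 37 °C. Wells were then UV-A irradiated (365 nm; 2.5 or 3.75 J/cm²), medium was replaced, and MTT was read after 72 h.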

K562 [2] = experiment: Phototoxicity against human K562 cells irradiated with 3.75 J/cm'2 after 72 hrs by MTT assay; format: functional, cell-based; details: K562, light or radiation study; method in brief: as §1
Jurkat [3] = experiment: Induction of apoptosis in human Jurkat cells assessed as induction of loss of membrane potential at 1 uM after 2 hrs post-irradiation with 20 J/cm'2 using JC1 staining by FACS; format: functional
Method in brief: (§2)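 Irradiated Jurkat cells treated with compound were collected 2 and 4 h after irradiation and resuspended in HBSS containing JC-1. Green (FL1) and orange (FL2) fluorescence were read by flow cytometry, with at least 10,000 events per sample. Values are mean ± SD of at least three independent experiments.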

Jurkat [4] = experiment: Induction of apoptosis in human Jurkat cells assessed as lysosomal dysfunction at 1 uM after 2 hrs post-irradiation with 2.5 J/cm'2 using acridine orange dye by flow cytometry; format: functional
Method in brief: (§3)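 Jurkat cells were irradiated (2.5 J/cm²) with compound present and collected at 2 and 4 h. They were resuspended in RPMI-1640 containing acridine orange, and the percentage of red-fluorescent cells (intact lysosomes) was scored by flow cytometry. Values are mean ± SD of at least three independent experiments.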

Jurkat [5] = experiment: Induction of apoptosis in human Jurkat cells assessed as lysosomal dysfunction at 1 uM after 4 hrs post-irradiation with 2.5 J/cm'2 using acridine orange dye by flow cytometry; format: functional; method in brief: as §3
Jurkat [6] = experiment: Induction of apoptosis in human Jurkat cells assessed as induction of loss of membrane potential at 1 uM after 4 hrs post-irradiation with 20 J/cm'2 by flow cytometry; format: functional; method in brief: as §2
MCF7 [7] = experiment: Phototoxicity against human MCF7 cells irradiated with 3.75 J/cm'2 after 72 hrs by MTT assay; format: functional, cell-based; details: MCF7, light or radiation study; method in brief: as §1
Jurkat [8] = experiment: Cell cycle arrest in human Jurkat cells assessed as accumulation in subG1 phase at 1 uM irradiated with 20 J/cm'2 after 24 hrs by flow cytometry; format: functional
Method in brief: (§4)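 Exponentially growing Jurkat cells (5 × 10⁵) were irradiated with compound present. Drug was removed, and cells were kept 24 h in RPMI-1640, fixed in ice-cold 70% ethanol, and treated overnight with RNAse (10 KU/mL) in PBS. Cells were stained with propidium iodide and run on a flow cytometer, with DNA content reported as the fraction of cells in each cycle phase.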

[9] = Phototoxicity against human sNCTC-2544 cells irradiated with 3.75 J/cm'2 after 72 hrs by MTT assay; format: functional, cell-based; details: NCTC-2544, light or radiation study; method in brief: as §1
Jurkat [10] = experiment: Cell cycle arrest in human Jurkat cells assessed as accumulation in S phase at 1 uM irradiated with 20 J/cm'2 after 24 hrs by flow cytometry; format: functional; method in brief: as §4
LoVo [11] = experiment: Phototoxicity against human LoVo cells irradiated with 3.75 J/cm'2 after 72 hrs by MTT assay; format: functional, cell-based; details: light or radiation study; method in brief: as §1
K562 [12] = experiment: Phototoxicity against human K562 cells irradiated with 2.5 J/cm'2 after 72 hrs by MTT assay; format: functional, cell-based; details: K562, light or radiation study; method in brief: as §1
Jurkat [13] = experiment: Phototoxicity against human Jurkat cells irradiated with 2.5 J/cm'2 after 72 hrs by MTT assay; format: functional, cell-based; details: light or radiation study; method in brief: as §1
Jurkat [14] = experiment: Cell cycle arrest in human Jurkat cells assessed as accumulation in G1 phase at 1 uM irradiated with 25 J/cm'2 after 24 hrs by flow cytometry
MCF7 [15] = experiment: Phototoxicity against human MCF7 cells irradiated with 2.5 J/cm'2 after 72 hrs by MTT assay; format: functional, cell-based; details: MCF7, light or radiation study; method in brief: as §1
Jurkat [16] = experiment: Induction of apoptosis in human Jurkat cells assessed as phosphatidylserine esposure after 2 hrs using annexin-V FITC and PI staining by flow cytometry; format: functional, cell-based
Method in brief: (§5)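 Jurkat cells (100,000) were irradiated (2.5 J/cm²) with compound present and centrifuged 30 min, 1 h or 2 h later. They were stained with Annexin V-FITC/PI for 15 min in the dark, and FITC (FL1) and PI (FL3) were read by flow cytometry, with at least 10,000 events. Cells were classed as intact, early apoptotic, late apoptotic/necrotic or necrotic. Values are the mean of three experiments.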

Nucleic Acid = experiment: Binding affinity to salmon testes DNA assessed as intercalation by linear dichroism experiment; format: nucleic-acid assay; details: Salmonidae
Method in brief: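 Salmon testes DNA was mixed with compound at [Drug]/[DNA] ratios of 0, 0.02 and 0.04 in 10 mM phosphate buffer, pH 7.2. Samples were oriented in a rotating cylindrical flow cuvette (0.14 cm path, 800 rpm), and linear dichroism spectra were recorded over roughly 250–450 nm.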

Jurkat [17] = experiment: Induction of apoptosis in human Jurkat cells assessed as induction of loss of membrane potential at 1 uM after 4 hrs post irradiation with 20 J/cm'2 using JC1 staining by FACS; format: functional; method in brief: as §2
Jurkat [18] = experiment: Induction of apoptosis in human Jurkat cells assessed as induction of loss of membrane potential at 1 uM after 2 hrs post-irradiation with 20 J/cm'2 by flow cytometry; format: functional; method in brief: as §2
Jurkat [19] = experiment: Phototoxicity against human Jurkat cells irradiated with 3.75 J/cm'2 after 72 hrs by MTT assay; format: functional, cell-based; details: light or radiation study; method in brief: as §1
Jurkat [20] = experiment: Induction of apoptosis in human Jurkat cells assessed as increase in mitochondrial ROS production at 1 uM after 6 hrs post-irradiation with 2.5 J/cm'2 by FACS analysis; format: functional
Method in brief: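 Jurkat cells were irradiated (2.5 J/cm²) with compound present and collected 6 h later. They were resuspended in HBSS with hydroethidine and DCFDA (2.5 and 5, respectively) and held at 37 °C for 15 or 30 min. Flow cytometry used 488 nm excitation, reading 620 nm for HE and 530 nm for DCF, with at least 10,000 events. Values are mean ± SD, three independent experiments.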

Jurkat [21] = experiment: Induction of lipid peroxidation in human Jurkat cells irradiated with 2.5 J/cm'2 assessed as increase in malondialdehyde production after 24 hrs by TBARS assay relative to untreated control; format: functional, cell-based
Method in brief: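 Jurkat cells (500,000) were irradiated (2.5 J/cm²) with compound present and incubated 24 h. Supernatant was kept with BHT, and cells were lysed in 1% SDS, with protein measured by the Peterson method. Malondialdehyde was measured by thiobarbituric acid reaction (fluorescence, 553 nm) against a 1,1,3,3-tetraethoxypropane standard curve. Results are given as nmol TBARS normalized to protein.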

[22] = Phototoxicity against human sNCTC-2544 cells irradiated with 2.5 J/cm'2 after 72 hrs by MTT assay; format: functional, cell-based; details: NCTC-2544, light or radiation study; method in brief: as §1
Jurkat [23] = experiment: Induction of apoptosis in human Jurkat cells assessed as increase in mitochondrial ROS production at 2.5 uM after 6 hrs post-irradiation with 2.5 J/cm'2 by FACS analysis; format: functional
Method in brief: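 Jurkat cells were collected 6 h after UV-A irradiation (2.5 J/cm²) with the compound and resuspended in HBSS with hydroethidine 2.5 µM or DCFDA 5 µM. They were incubated at 37 °C for 15 or 30 min. Flow cytometry used 488 nm excitation, with emission at 620 nm (HE) or 530 nm (DCF), acquiring ≥10,000 events. Values are means ± SD of three independent experiments.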

Jurkat [24] = experiment: Cell cycle arrest in human Jurkat cells assessed as accumulation in G2/M phase at 1 uM irradiated with 25 J/cm'2 after 24 hrs by flow cytometry
Jurkat [25] = experiment: Induction of apoptosis in human Jurkat cells assessed as phosphatidylserine esposure after 30 mins using annexin-V FITC and PI staining by flow cytometry; format: functional, cell-based; method in brief: as §5

| Compound | IC50 (LoVo [1]) [nM] | IC50 (K562 [2]) [nM] | Activity (Jurkat [3]) [%] | Activity (Jurkat [4]) [%] | Activity (Jurkat [5]) [%] | Activity (Jurkat [6]) [%] | IC50 (MCF7 [7]) [nM] | Activity (Jurkat [8]) [%] | IC50 [9] [nM] | Activity (Jurkat [10]) [%] | IC50 (LoVo [11]) [nM] | IC50 (K562 [12]) [nM] | IC50 (Jurkat [13]) [nM] | Activity (Jurkat [14]) [%] | IC50 (MCF7 [15]) [nM] | Activity (Nucleic Acid) | Activity (Jurkat [17]) [%] | Activity (Jurkat [18]) [%] | IC50 (Jurkat [19]) [nM] | Activity (Jurkat [20]) [%] | other results |
| --- | --- | --- | --- | --- | --- | --- | --- | --- | --- | --- | --- | --- | --- | --- | --- | --- | --- | --- | --- | --- | --- |
| CCOC(=O)c1cc2c(n1Cc1ccc(OC)cc1)-c1[nH]c(=O)c(S(=O)(=O)c3ccccc3)cc1CC2 | 1100 | 900 | 55.57 | 58.5 | 63.16 | 47.07 | 1300 | 74.7 | 1600 | 6.1 | 1000 | 1000 | 800 | 12.6 | 1600 | inactive | 25.86 | 44.43 | 700 | 79.08 | Activity (Jurkat [16]): Active; Activity (Jurkat [21]): Dose-dependent effect; IC50 [22]: 1900 nM; Activity (Jurkat [23]): Active; Activity (Jurkat [24]): 6.6% |
| CCOC(=O)c1cc2c(n1C)-c1[nH]c(=O)c(S(=O)(=O)c3ccccc3)cc1CC2 | 1100 | 900 | 98.68 | 29.72 | 36.97 | 5.14 | 1000 | 63.3 | 1100 | 6.6 | 1000 | 1000 | 700 | 16.1 | 1200 | inactive | 94.8 | 1.3 | 500 | 0.7 | Activity (Jurkat [25]): Active; Activity (Jurkat [21]): Dose-dependent effect; IC50 [22]: 1200 nM; Activity (Jurkat [24]): 14% |
| CCOC(=O)c1cc2c(n1Cc1ccccc1)-c1[nH]c(=O)c(S(=O)(=O)c3ccccc3)cc1CC2 | 900 | 600 | 75.74 | 29.76 | 55.82 | 67.18 | 800 | 68.5 | 1000 | 8.2 | 800 | 900 | 800 | 16.1 | 900 | inactive | 32.82 | 24.26 | 600 | 24.4 | Activity (Jurkat [16]): Active; Activity (Jurkat [21]): Dose-dependent effect; IC50 [22]: 1100 nM; Activity (Jurkat [23]): Active; Activity (Jurkat [24]): 7.2% |
